SMARCA2 act: SMARCA2 (BRM) function activators, primary screen, cell-based, luminescence, high throughput | actives 1% (n = 370,000) | AID 652017, 2013 | activation, % at 9.1 µM | MG213 cells, MMTV-luciferase reporter, dexamethasone, overnight; in the data active = activation above about 7.8%;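 note: 0% = vehicle wells and 100% = reference activator wells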
Efflux pump mplx: inhibitors of Candida efflux pumps in yeast, primary screen, S. cerevisiae, Nile Red, multiplex. actives 0.44% (n = 330,000). AID 485275, 2010. S. cerevisiae Candida pump triplex. inhibition, % at 10 µM;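 active = plate passing quality check with inhibition over a set limit, or well fluorescence over plate mean plus 4 SD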;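 note: Nile Red retained in pooled yeast measured as flow cytometry median fluorescence; 0% = buffer negative control and 100% = Enniatin B positive control; higher means more Nile Red kept so more efflux inhibition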
AHR activator: AHR activators, primary screen, cell-based, luminescence, luciferase reporter, human; AHR-responsive luciferase reporter cells; activation, % at 5 µM; actives 2.5% (n = 320,000); in the data active = activation above about 47%;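 note: 0% = vehicle wells and 100% = reference agonist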
Target sequence (P35869 whole entry, looked up): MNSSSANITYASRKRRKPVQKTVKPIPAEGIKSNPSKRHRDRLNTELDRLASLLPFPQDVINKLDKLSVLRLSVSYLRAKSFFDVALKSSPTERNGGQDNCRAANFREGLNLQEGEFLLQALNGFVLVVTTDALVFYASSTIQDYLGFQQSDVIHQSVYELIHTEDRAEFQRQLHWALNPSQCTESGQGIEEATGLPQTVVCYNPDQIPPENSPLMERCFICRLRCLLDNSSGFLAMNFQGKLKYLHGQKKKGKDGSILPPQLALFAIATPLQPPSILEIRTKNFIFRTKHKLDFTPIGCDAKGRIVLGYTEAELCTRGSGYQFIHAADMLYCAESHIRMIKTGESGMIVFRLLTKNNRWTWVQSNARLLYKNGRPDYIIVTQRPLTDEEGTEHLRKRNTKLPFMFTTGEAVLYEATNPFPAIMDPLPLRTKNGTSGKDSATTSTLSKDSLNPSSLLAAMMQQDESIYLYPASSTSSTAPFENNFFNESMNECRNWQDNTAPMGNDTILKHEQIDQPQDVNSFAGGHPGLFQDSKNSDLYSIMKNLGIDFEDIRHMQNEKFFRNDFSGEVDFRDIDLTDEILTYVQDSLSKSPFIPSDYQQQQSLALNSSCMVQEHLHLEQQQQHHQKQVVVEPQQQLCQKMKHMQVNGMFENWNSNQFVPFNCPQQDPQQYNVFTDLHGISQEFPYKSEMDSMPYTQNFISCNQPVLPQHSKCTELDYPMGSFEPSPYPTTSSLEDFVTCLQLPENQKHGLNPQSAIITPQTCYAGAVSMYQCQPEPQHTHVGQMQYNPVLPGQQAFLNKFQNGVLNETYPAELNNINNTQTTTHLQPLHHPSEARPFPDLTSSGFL
TbMetRS inhib: T. brucei MetRS inhibitors, primary screen, biochemical, luminescence. purified T. brucei MetRS, ATP depletion, Kinase-Glo luminescence. actives 0.4% (n = 360,000). methionyl-tRNA synthetase (Trypanosoma brucei brucei). inhibition, % at 11.9 µM;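 active = inhibition above a per-plate cutoff of the control wells' mean inhibition plus 3 SD, cut at about 5.5% in these data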;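 note: 0% = DMSO wells median and 100% = median of wells with control inhibitor compound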
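Test system: purified T. brucei MetRS enzyme. Also added: ATP, methionine and E. coli bulk tRNA substrates. Compound: 11.9 µM single point. Schedule: 15 min enzyme-compound preincubation, 2 h reaction, 10 min detection, 25 °C. Signal: luciferase luminescence of residual ATP, Kinase-Glo. Evaluation: percent inhibition versus plate control medians. Controls: DMSO wells, low control.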
TAG inh: inhibitors of triacylglycerol accumulation, primary screen, cell-based, uHTS, fluorescence, H9c2; inhibition, % at 12.5 µM; H9c2 cells, Nile Red lipid (TAG) fluorescence; cells loaded with 200 µM oleic acid; AID 651582, 2012; actives 0.66% (n = 230,000);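 active = pattern-corrected inhibition of lipid staining of at least 50% with the nuclear-stain viability signal not falling by more than 50%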;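 note: 0% = DMSO wells and 100% = triacsin C control wells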
Cmpd fluor yeast: counter-screen for efflux pump inhibitors: compound fluorescence; shares compounds with Efflux pump mplx; S. cerevisiae AD/pABC3, flow cytometry; fluorescence ratio to DMSO, % at 10 µM; actives 4% (n = 1,700);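 active = fluorescence ratio to DMSO above its plate's cutoff, the plate mean ratio plus 5 SD, cut at about 210% in these data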;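 note: unstained yeast with no Nile Red so the signal is compound autofluorescence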
Mdr1 pump inh: inhibitors of Candida albicans Mdr1 efflux, confirmation, flow cytometry, singleplex, Cherry Pick1 set; shares compounds with Efflux pump mplx; S. cerevisiae AD/CaMDR1, Nile Red efflux; inhibition, % at 10 µM; actives 1% (n = 1,700); in the data active = inhibition above about 26%;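 note: 0% = DMSO vehicle and 100% = reference inhibitor; higher means more Nile Red retained so more efflux inhibition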
CaCdr2 efflux inh: inhibitors of Candida albicans Cdr2 efflux pump, confirmation, S. cerevisiae AD/CaCDR2, flow cytometry, cherry pick 1, singleplex; shares compounds with Efflux pump mplx; AID 588520, 2011; Nile Red retention ratio vs DMSO, % at 10 µM; actives 4% (n = 1,700); Nile Red retention; in the data active = Nile Red retention ratio vs DMSO above about 190%;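 note: higher ratio means more blocking of Cdr2 efflux of the dye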
Cdr1 pump inh: inhibitors of Candida albicans Cdr1 efflux pump, confirmation, S. cerevisiae AD/CaCDR1, flow cytometry, cherry pick 1, singleplex; Nile Red efflux; actives 1% (n = 1,700); inhibition, % at 10 µM; AID 588522, 2011; shares compounds with Efflux pump mplx;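 active = inhibition above the screen-wide mean plus twice its standard deviation, cut at about 32% in these data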
An asterisk follows results filed as active; x = not tested or not shown; + = active, no number. Sampled rows, rich in hits. Any-hit rate of the full collection: about 4.1%.

SMILES	SMARCA2 act	Efflux pump mplx	AHR activator	TbMetRS inhib	TAG inh	Cmpd fluor yeast	Mdr1 pump inh	CaCdr2 efflux inh	Cdr1 pump inh
Cc1ccc(C2=NN(CC(=O)NCc3ccccn3)C(=O)CC2)cc1	-1	7.6*	9	-1	-2	92	0	91	0
Cc1nn(-c2ccccc2)c(C)c1/C=N/NC(=O)c1[nH][nH]c(=O)c1C	-1	x	x	x	x	x	x	x	x
CSc1c(N(C)C)c(=O)c1=S	7	x	x	x	x	x	x	x	x
COc1ccc(CNC(=O)C(=O)NCC2OCCN2S(=O)(=O)c2ccccc2)cc1 (stereo unspecified)	-3	-1	-2	0	29	102	1	100	0
C/C(=N\NC(=O)c1cc(Cl)ccc1O)c1ccc(Br)s1	6	7.6*	13	0	0	95	0	104	0
CC(=O)N(\C=C/C=C/C=C1\Sc2ccccc2C1=O)c1ccccc1	2	5.7*	22	-1	x	297*	0	149	0
CN(C)c1ccc(/C=N/NC(=O)c2ccc(Cl)cc2)cc1	2	0	9	-1	x	x	x	x	x
N#Cc1cc(-c2ccccc2)oc1NC(=O)c1ccccc1	-1	0	16	0	25	x	x	x	x
CCOc1ccccc1-c1nc(C(N)=O)c2[nH]c(=O)n(-c3ccc(F)cc3)c2n1	1	1	72*	0	15	101	0	120	0
Cc1ccc(C2=NN(CC(=O)NCc3cccnc3)C(=O)CC2)cc1	x	-10	-1	x	x	x	x	x	x
Cc1ccnc(NC(=S)NC(=O)c2ccco2)c1	7	1	3	0	x	x	x	x	x
O=C(O)CCCN1C(=O)/C(=C/c2ccc(-c3nc4ccccc4s3)o2)SC1=S	2	1	3	-1	18	220*	0	+	0
CC1CC(=O)N(CC(=O)Nc2ccc3c(c2)OCCO3)c2ccccc2S1 (stereo unspecified)	-1	0	2	-1	x	531*	5	109	0
CC(=O)Nc1ccc(NC(=O)Cc2ccc(F)cc2)cc1	x	1.1*	1	x	x	112	0	106	0
O=C(NCc1nnc2c(C(F)(F)F)cc(Cl)cn12)c1ccc(Br)o1	-3	0	7	0	x	x	x	x	x
COC(=O)C12C=C3CC(C4CC4)=C3C(=O)N1Cc1[nH]c3ccccc3c1C2 (stereo unspecified)	0	x	x	x	x	x	x	x	x
CCN(CC)c1ccc(/C=C/c2cc(-c3ccccc3)c3ccccc3n2)cc1	2	1.9*	17	-1	x	125	1	142	1
CNc1nc2[nH]c(=O)c3c(c2s1)OC(N)=C(C#N)C3c1ccccc1 (stereo unspecified)	0	9.7*	17	0	x	117	0	96	0
O=C(Cc1ccccc1)N1CCC(Oc2cccnc2)CC1	-1	x	x	x	x	x	x	x	x
Cc1cc(C)cc(NC(=O)OC2CCC23CCCCC3)c1 (stereo unspecified)	-3	x	x	x	x	x	x	x	x
COCCCNC(=O)c1nnn2c1nc(N)c1cc(Cl)ccc12	-1	x	x	x	x	x	x	x	x
Cc1nn(-c2ccc([N+](=O)[O-])cc2)c2c1C(c1cccc(Br)c1)N1C(=N2)C(=O)Nc2ccccc21 (stereo unspecified)	-4	1	0	0	x	109	0	103	0
O=Cc1ccc(-c2cccc([N+](=O)[O-])c2)o1	-2	0	0	0	0	x	x	x	x
CCCOc1cc(N(CC)CC)ccc1/C=C(/C#N)c1nc2ccc(C)cc2[nH]1	0	0.7*	22	0	x	241*	0	127	0
Cc1ccc(NC(=O)c2ccc(NCCc3ccccc3)c([N+](=O)[O-])c2)cc1F	-2	0	22	0	x	x	x	x	x
SMILES	SMARCA2 act	Efflux pump mplx	AHR activator	TbMetRS inhib	TAG inh	Cmpd fluor yeast	Mdr1 pump inh	CaCdr2 efflux inh	Cdr1 pump inh
O=C(C(=O)N1CCC(CNS(=O)(=O)c2ccc(F)cc2)CC1)c1cc2ccccc2o1	-1	x	x	x	x	x	x	x	x
O=C(CSc1nc2nc3c(cc2c(=O)n1-c1ccccc1)CCCC3)Nc1cccc2ccccc12	-2	1.1*	13	0	x	95	0	142	0
COc1ccc(CN2C/C(=C/C3=CCCCC3)N(C(=O)OCc3ccccc3)C2=N)c(OC)c1	0	x	x	x	x	x	x	x	x
CN(C)C(=S)SCC(=O)Nc1ccc(Cl)cc1Cl	0	15*	1	0	x	98	0	94	0
CC(=O)C1=C(C)NC(=S)NC1c1ccc(F)cc1 (stereo unspecified)	0	x	x	x	x	x	x	x	x
CCCOc1ccc(-c2nc(N3CCN(C)CC3)c3ccccc3n2)cc1	5	1.0*	16	-1	x	102	0	97	0
O=C(CSc1ccccc1)NC1CCCCN(Cc2ccc(Cl)cc2)C1=O (stereo unspecified)	-4	x	x	x	x	x	x	x	x
COc1nc(OC)nc(N2CCC(C(=O)N(C)Cc3ccccc3F)CC2)n1	2	x	x	x	x	x	x	x	x
CN(C)N1C(N)=C(C#N)C(c2ccc3c(c2)OCO3)C2=C1CCCC2=O (stereo unspecified)	1	2.3*	0	-1	x	100	0	92	0
COc1ccccc1C(=O)Nc1ccc(C2=NNC(=O)CC2C)cc1 (stereo unspecified)	0	1.0*	32	-1	x	99	0	108	0
COC(=O)C1=C(C)N(Cc2ccccc2C(F)(F)F)C(=NCc2cc(OC)c(OC)c(OC)c2)NC1c1cccc(F)c1 (stereo unspecified)	-4	x	x	x	x	x	x	x	x
COc1ccc(CC(N)c2csc(NC(=O)NCCc3ccccc3)n2)cc1 (stereo unspecified)	-3	x	x	0	36	x	x	x	x
N#C/C(=C/c1ccc(-c2ccc(S(N)(=O)=O)cc2)o1)c1nc2ccccc2s1	2	2.6*	22	1	-47	99	1	150	0
Cc1cc2ccccc2n1CCNC(=O)c1ccc(Br)o1	0	1.3*	25	0	-11	100	0	94	0
Cc1ccc(NC(=O)c2cccc(S(=O)(=O)N(C)c3ccccc3)c2)cc1S(=O)(=O)N1CCOCC1	-2	8.0*	18	0	x	107	0	104	0
CCOC(=O)c1c(NC(=O)c2ccncc2)sc(C)c1C	-2	0	4	0	-8	x	x	x	x
O=[N+]([O-])c1ccc(N2N=C(c3ccco3)CC2c2ccccc2)cc1 (stereo unspecified)	1	0.5*	7	-1	-5	99	0	95	0

Screening data as filed in PubChem.
